The target of data set [1] is T1, Glucocorticoid receptor (Rattus norvegicus) (UniProt P06536).
T1 sequence (whole entry): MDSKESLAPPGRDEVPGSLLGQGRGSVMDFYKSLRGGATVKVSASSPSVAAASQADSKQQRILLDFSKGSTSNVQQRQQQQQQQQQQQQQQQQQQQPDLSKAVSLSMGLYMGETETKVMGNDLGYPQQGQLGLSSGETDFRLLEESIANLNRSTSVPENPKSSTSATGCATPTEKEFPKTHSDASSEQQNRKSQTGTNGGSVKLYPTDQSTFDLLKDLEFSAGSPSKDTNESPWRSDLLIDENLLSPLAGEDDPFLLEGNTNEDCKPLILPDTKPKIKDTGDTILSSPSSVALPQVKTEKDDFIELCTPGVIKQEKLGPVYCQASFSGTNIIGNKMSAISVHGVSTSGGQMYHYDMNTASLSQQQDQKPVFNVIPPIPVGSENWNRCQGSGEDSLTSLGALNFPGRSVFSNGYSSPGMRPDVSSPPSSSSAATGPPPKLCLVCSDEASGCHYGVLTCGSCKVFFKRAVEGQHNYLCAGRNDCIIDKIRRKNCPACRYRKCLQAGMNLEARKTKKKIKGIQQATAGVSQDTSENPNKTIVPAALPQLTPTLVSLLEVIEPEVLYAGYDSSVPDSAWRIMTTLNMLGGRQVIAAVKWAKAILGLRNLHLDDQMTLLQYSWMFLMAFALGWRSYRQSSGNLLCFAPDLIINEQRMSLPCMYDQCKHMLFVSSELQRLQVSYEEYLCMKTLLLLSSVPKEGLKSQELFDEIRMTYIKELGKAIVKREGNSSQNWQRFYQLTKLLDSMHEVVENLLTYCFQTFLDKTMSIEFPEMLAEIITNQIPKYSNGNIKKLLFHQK
Put plainly: (§1) Antagonist activity at rat glucocorticoid receptor in primary hepatocytes assessed as dexamethasone-induced tyrosine amino transferase activity preincubated for 30 mins followed by dexamethasone addition measured after 20 hrs. The data set is classed as cell-based.

In data set [2] the target is T2, Glucocorticoid receptor (Rattus norvegicus, UniProt P06536).
T2 sequence (P06536 whole entry): T1 sequence (whole entry)
The description is as §1. The data set is classed as cell-based.

Data set [3] has as its target T3, Glucocorticoid receptor (Homo sapiens) (UniProt P04150).
T3 sequence (whole entry): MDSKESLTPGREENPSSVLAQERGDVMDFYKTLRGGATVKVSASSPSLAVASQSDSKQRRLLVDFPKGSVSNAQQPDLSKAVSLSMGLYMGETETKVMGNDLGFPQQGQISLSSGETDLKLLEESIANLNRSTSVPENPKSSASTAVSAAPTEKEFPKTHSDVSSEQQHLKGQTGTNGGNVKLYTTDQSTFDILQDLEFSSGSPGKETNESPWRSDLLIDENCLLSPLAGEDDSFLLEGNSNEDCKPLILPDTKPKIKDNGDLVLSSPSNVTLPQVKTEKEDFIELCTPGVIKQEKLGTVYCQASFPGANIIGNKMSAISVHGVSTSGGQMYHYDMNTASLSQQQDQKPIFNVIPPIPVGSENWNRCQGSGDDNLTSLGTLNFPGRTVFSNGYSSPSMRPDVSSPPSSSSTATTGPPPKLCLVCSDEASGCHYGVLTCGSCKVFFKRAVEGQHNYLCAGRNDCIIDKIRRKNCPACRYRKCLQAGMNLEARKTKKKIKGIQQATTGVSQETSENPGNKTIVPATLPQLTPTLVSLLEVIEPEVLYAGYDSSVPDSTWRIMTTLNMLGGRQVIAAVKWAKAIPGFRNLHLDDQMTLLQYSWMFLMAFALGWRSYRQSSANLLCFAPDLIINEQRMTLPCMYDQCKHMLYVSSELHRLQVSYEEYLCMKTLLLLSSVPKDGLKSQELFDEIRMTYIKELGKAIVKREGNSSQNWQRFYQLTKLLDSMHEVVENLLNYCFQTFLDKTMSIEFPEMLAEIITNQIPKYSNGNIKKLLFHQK
Put plainly: Agonist activity at glucocorticoid receptor in human HepG2 cells assessed as induction of tyrosine amino transferase activity measured after 20 hrs. Conditions: in the assay text read “primary hepatocytes” for “HepG2 cells”. It counts as cell-based. The procedure, abridged:
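HepG2 cells in charcoal-stripped FBS RPMI, 25,000 cells/well, 24 h; assay media with 10 µM forskolin. 30 min pre-incubation in 0.1% DMSO, then compound (8-point half-log, 10 µM to 0.003 µM final) for 20 h at 37°C. TAT in lysate with tyrosine, alpha-ketoglutarate and pyridoxal phosphate, 2 h at 37°C, KOH stop, A340. EC50 from 4-parameter fit of % activation of basal TAT.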

Data set [4] deals with T3, Glucocorticoid receptor (Homo sapiens). Put plainly: (§2) Antagonist activity at glucocorticoid receptor in human primary hepatocytes assessed as inhibition of dexamethasone-induced tyrosine amino transferase activity preincubated for 30 mins followed by dexamethasone addition measured after 20 hrs. It counts as cell-based.
For data set [5], the target named is T4, Glucocorticoid receptor (Homo sapiens, UniProt P04150).
T4 sequence (P04150 whole entry): T3 sequence (whole entry)
The description is as §2. It counts as cell-based.

The target in data set [6] is T5, Cytochrome P450 1A2 (Homo sapiens, UniProt P05177).
T5 sequence (P05177 whole entry): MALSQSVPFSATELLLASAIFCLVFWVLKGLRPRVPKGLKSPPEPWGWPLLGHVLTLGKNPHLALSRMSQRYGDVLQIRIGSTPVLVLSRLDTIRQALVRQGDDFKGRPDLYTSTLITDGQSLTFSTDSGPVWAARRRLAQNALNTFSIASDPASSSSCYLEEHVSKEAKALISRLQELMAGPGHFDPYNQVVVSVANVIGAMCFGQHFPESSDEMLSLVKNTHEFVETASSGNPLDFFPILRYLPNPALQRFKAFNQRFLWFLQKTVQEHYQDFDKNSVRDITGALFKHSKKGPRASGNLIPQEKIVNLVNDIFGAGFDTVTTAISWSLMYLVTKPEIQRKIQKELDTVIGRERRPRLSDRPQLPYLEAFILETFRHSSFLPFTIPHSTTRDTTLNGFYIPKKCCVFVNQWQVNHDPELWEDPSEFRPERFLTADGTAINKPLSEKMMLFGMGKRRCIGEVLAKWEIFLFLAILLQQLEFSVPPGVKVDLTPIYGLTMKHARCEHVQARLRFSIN
Put plainly: Inhibition of CYP1A2 (unknown origin). It counts as ADME.

Data set [7] addresses Cytochrome P450 3A4 (Homo sapiens, UniProt P08684). Put plainly: Inhibition of CYP3A4 (unknown origin). The data set is classed as ADME.
A short description of data set [8]: AUC in Sprague-Dawley CD-1 rat plasma at 3 mg/kg, po administered as cassette dose via gavage measured up to 24 hrs by LC/MS analysis. The data set is classed as ADME, organism-based. Set-up: time < 24 hr, dose 3 mg/kg, route oral. The method in brief: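 Three male Sprague Dawley CD-1 rats (220-250g) with jugular vein catheters; three test compounds plus a reference dosed together by oral gavage, 3mg/kg each, in DMSO:0.5% methylcellulose 10:90 (0.6mg/mL per compound), 5mL/kg. Plasma sampled pre-dose and at 0.25, 0.5, 1, 2, 4, 6, 8, 24 h; LC/MS.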

The target in data set [9] is T3, Glucocorticoid receptor (Homo sapiens). Briefly: Displacement of fluormone GS Red from human glucocorticoid receptor at 1 uM after 4 hrs by fluorescence polarization assay relative to control.

Chain of Cytochrome P450 3A4 (P08684 whole entry): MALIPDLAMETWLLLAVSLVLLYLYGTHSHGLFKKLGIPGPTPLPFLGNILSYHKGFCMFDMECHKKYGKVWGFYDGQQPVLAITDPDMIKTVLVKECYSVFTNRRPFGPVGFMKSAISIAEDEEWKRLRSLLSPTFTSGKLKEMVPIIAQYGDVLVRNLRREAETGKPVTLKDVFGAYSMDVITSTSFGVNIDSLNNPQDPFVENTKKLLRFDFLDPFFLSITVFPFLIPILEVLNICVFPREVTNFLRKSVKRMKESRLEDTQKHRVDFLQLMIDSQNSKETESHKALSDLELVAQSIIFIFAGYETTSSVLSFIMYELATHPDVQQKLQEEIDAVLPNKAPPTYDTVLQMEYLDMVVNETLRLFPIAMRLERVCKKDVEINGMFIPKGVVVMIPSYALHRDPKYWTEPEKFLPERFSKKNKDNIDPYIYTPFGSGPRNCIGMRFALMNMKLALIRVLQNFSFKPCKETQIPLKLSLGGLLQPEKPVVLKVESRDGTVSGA

As to `Cn1cc(S(=O)(=O)N2CCC3=Cc4c(cnn4-c4ccc(F)cc4)C[C@]3(C(=O)c3cc(C(F)(F)F)ccn3)C2)cn1` [RELACORILANT], the Imax in data set [1] turned out to be 54.2%; in data set [4], 100%. For the same molecule, the Ki was 12 nM in data set [2] and 81.2 nM in data set [5]. Further, the Emax in data set [3] was determined as 0%. For the same molecule, the half-inhibitory concentration (IC50) in data set [6] is greater than 10000 nM; in data set [7], 1300 nM. The AUC at 24 h in data set [8] was 1220 ng·h/mL. The inhibition in data set [9] amounted to 100%.
